From ChEMBL document CHEMBL2021838, “Solvent effect on copper-catalyzed azide-alkyne cycloaddition (CuAAC): synthesis of novel triazolyl substituted quinolines as potential anticancer agents” (Bioorg Med Chem Lett, 2012)

Key:
K562 [1] = experiment: Antiproliferative activity against human K562 cells assessed as cell growth inhibition at 10 uM after 24 hrs by MTT assay; type: functional; conditions: K562, 24 h, read-out: GI
How it was run: (§1)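 MTT viability assay. Cells seeded at 5 × 10³ per well and cultured with or without compound for 24 h. MTT (5 mg/ml in PBS) was then added in fresh medium and incubated 2 h at 37 °C, followed by DMSO and 1 min agitation. Absorbance was read at 570 nm. Percent inhibition of proliferation was calculated relative to the untreated control. Dose-response used […].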

MDA-MB-231 [2] = experiment: Antiproliferative activity against human MDA-MB-231 cells assessed as cell growth inhibition at 10 uM after 24 hrs by MTT assay; type: functional; conditions: MDA-MB-231, 24 h, read-out: GI; how it was run: as §1
MDA-MB-231 [3] = experiment: Antiproliferative activity against human MDA-MB-231 cells assessed as cell growth inhibition at 1 uM after 24 hrs by MTT assay; type: functional; conditions: MDA-MB-231, 24 h, read-out: GI; how it was run: as §1
K562 [4] = experiment: Antiproliferative activity against human K562 cells assessed as cell growth inhibition at 1 uM after 24 hrs by MTT assay; type: functional; conditions: K562, 24 h, read-out: GI; how it was run: as §1
K562 [5] = experiment: Antiproliferative activity against human K562 cells assessed as cell growth inhibition at 0.5 uM after 24 hrs by MTT assay; type: functional; conditions: K562, 24 h, read-out: GI; how it was run: as §1
K562 [6] = experiment: Antiproliferative activity against human K562 cells assessed as cell growth inhibition at 0.1 uM after 24 hrs by MTT assay; type: functional; conditions: K562, 24 h, read-out: GI; how it was run: as §1
K562 [7] = experiment: Antiproliferative activity against human K562 cells assessed as cell growth inhibition at 0.01 uM after 24 hrs by MTT assay; type: functional; conditions: K562, 24 h, read-out: GI; how it was run: as §1
K562 [8] = experiment: Antiproliferative activity against human K562 cells assessed as cell growth inhibition after 24 hrs by MTT assay; type: functional, cell-based; conditions: K562, 24 h; how it was run: as §1
MDA-MB-231 [9] = experiment: Antiproliferative activity against human MDA-MB-231 cells assessed as cell growth inhibition after 24 hrs by MTT assay; type: functional, cell-based; conditions: MDA-MB-231, 24 h; how it was run: as §1
MDA-MB-231 [10] = experiment: Antiproliferative activity against human MDA-MB-231 cells assessed as cell growth inhibition at 0.01 uM after 24 hrs by MTT assay; type: functional; conditions: MDA-MB-231, 24 h, read-out: GI; how it was run: as §1
MDA-MB-231 [11] = experiment: Antiproliferative activity against human MDA-MB-231 cells assessed as cell growth inhibition at 0.1 uM after 24 hrs by MTT assay; type: functional; conditions: MDA-MB-231, 24 h, read-out: GI; how it was run: as §1
MDA-MB-231 [12] = experiment: Antiproliferative activity against human MDA-MB-231 cells assessed as cell growth inhibition at 0.5 uM after 24 hrs by MTT assay; type: functional; conditions: MDA-MB-231, 24 h, read-out: GI; how it was run: as §1

**Q.** With `CCCCCCc1cn(-c2cc(-n3cc(CCCCCC)nn3)c3ccccc3n2)nn1` as the compound, how does the inhibition of growth at 10 µM (K562 [1]) read?
**A.** The inhibition of growth at 10 µM was under 30%.

**Q.** What about the inhibition of growth at 10 µM (MDA-MB-231 [2]) of the same compound?
**A.** Its inhibition of growth at 10 µM is under 30%.

**Q.** `ClCCCc1cn(-c2cc(-n3cc(CCCCl)nn3)c3ccccc3n2)nn1` was tested. Which inhibition of growth at 10 µM (K562 [1]) did it give?
**A.** Its inhibition of growth at 10 µM is under 30%.

**Q.** What about the inhibition of growth at 10 µM (MDA-MB-231 [2]) of the same compound?
**A.** Its inhibition of growth at 10 µM is under 30%.

**Q.** Which inhibition of growth at 10 µM (K562 [1]) does the source give for `c1ccc(CCc2cn(-c3cc4nnnn4c4ccccc34)nn2)cc1` here?
**A.** The inhibition of growth at 10 µM was 38.1%.

**Q.** And the inhibition of growth at 1 µM (MDA-MB-231 [3])?
**A.** The inhibition of growth at 1 µM was 50.5%.

**Q.** What about the inhibition of growth at 1 µM (K562 [4]) of the same compound?
**A.** The inhibition of growth at 1 µM was 26.7%.

**Q.** And the inhibition of growth at 10 µM (MDA-MB-231 [2])?
**A.** The inhibition of growth at 10 µM was 60.8%.

**Q.** For `CCCCc1cn(-c2cc3nnnn3c3ccccc23)nn1`, which inhibition of growth at 10 µM (K562 [1]) is on record?
**A.** The inhibition of growth at 10 µM was 34.1%.

**Q.** What about the inhibition of growth at 1 µM (MDA-MB-231 [3]) of the same compound?
**A.** The inhibition of growth at 1 µM was 55.3%.

**Q.** What about the inhibition of growth at 1 µM (K562 [4]) of the same compound?
**A.** Its inhibition of growth at 1 µM is 28.2%.

**Q.** And the inhibition of growth at 10 µM (MDA-MB-231 [2])?
**A.** Its inhibition of growth at 10 µM is 57.1%.

**Q.** Which results are given for `CCCCCc1cn(-c2cc(-n3cc(CCCCC)nn3)c3ccccc3n2)nn1`?
**A.** inhibition of growth at 10 µM (K562 [1]): < 30%; inhibition of growth at 10 µM (MDA-MB-231 [2]): < 30%

**Q.** With `OCCCc1cn(-c2cc3nnnn3c3ccccc23)nn1` as the compound, how does the inhibition of growth at 10 µM (K562 [1]) read?
**A.** Its inhibition of growth at 10 µM is 52.4%.

**Q.** What about the inhibition of growth at 1 µM (MDA-MB-231 [3]) of the same compound?
**A.** Its inhibition of growth at 1 µM is 42%.

**Q.** What about the inhibition of growth at 0.5 µM (K562 [5]) of the same compound?
**A.** Its inhibition of growth at 0.5 µM is 30%.

**Q.** What about the inhibition of growth at 0.1 µM (K562 [6]) of the same compound?
**A.** The inhibition of growth at 0.1 µM was 22%.

**Q.** And the inhibition of growth at 0.01 µM (K562 [7])?
**A.** Its inhibition of growth at 0.01 µM is 9%.

**Q.** And the inhibition of growth at 1 µM (K562 [4])?
**A.** Its inhibition of growth at 1 µM is 47.1%.

**Q.** What about the IC50 (K562 [8]) of the same compound?
**A.** Its IC50 is 4.6 µM.

**Q.** And the inhibition of growth at 10 µM (MDA-MB-231 [2])?
**A.** The inhibition of growth at 10 µM was 46.1%.

**Q.** For `Cc1ccc(-c2cn(-c3cc4nnnn4c4ccccc34)nn2)cc1`, which inhibition of growth at 10 µM (K562 [1]) is on record?
**A.** The inhibition of growth at 10 µM was 44.1%.

**Q.** And the inhibition of growth at 1 µM (MDA-MB-231 [3])?
**A.** Its inhibition of growth at 1 µM is 47.7%.

**Q.** What about the inhibition of growth at 1 µM (K562 [4]) of the same compound?
**A.** The inhibition of growth at 1 µM was 20.6%.

**Q.** What about the inhibition of growth at 10 µM (MDA-MB-231 [2]) of the same compound?
**A.** Its inhibition of growth at 10 µM is 54%.

**Q.** Which inhibition of growth at 10 µM (K562 [1]) does the source give for `CCCCc1cn(-c2cc(-n3cc(CCCC)nn3)c3ccccc3n2)nn1` here?
**A.** Its inhibition of growth at 10 µM is under 30%.

**Q.** And the inhibition of growth at 10 µM (MDA-MB-231 [2])?
**A.** Its inhibition of growth at 10 µM is under 30%.

**Q.** With `c1ccc(-c2cn(-c3cc4nnnn4c4ccccc34)nn2)cc1` as the compound, how does the inhibition of growth at 10 µM (K562 [1]) read?
**A.** The inhibition of growth at 10 µM was 29.9%.

**Q.** What about the inhibition of growth at 1 µM (MDA-MB-231 [3]) of the same compound?
**A.** Its inhibition of growth at 1 µM is 52.5%.

**Q.** What about the inhibition of growth at 1 µM (K562 [4]) of the same compound?
**A.** Its inhibition of growth at 1 µM is 20.6%.

**Q.** And the inhibition of growth at 10 µM (MDA-MB-231 [2])?
**A.** The inhibition of growth at 10 µM was 56%.

**Q.** With `OCc1cn(-c2cc3nnnn3c3ccccc23)nn1` as the compound, how does the inhibition of growth at 10 µM (K562 [1]) read?
**A.** Its inhibition of growth at 10 µM is 36.9%.

**Q.** And the inhibition of growth at 1 µM (MDA-MB-231 [3])?
**A.** The inhibition of growth at 1 µM was 45.8%.

**Q.** And the inhibition of growth at 1 µM (K562 [4])?
**A.** The inhibition of growth at 1 µM was 21.8%.

**Q.** And the inhibition of growth at 10 µM (MDA-MB-231 [2])?
**A.** The inhibition of growth at 10 µM was 46.8%.

**Q.** With `CCCCCCc1cn(-c2cc3nnnn3c3ccccc23)nn1` as the compound, how does the inhibition of growth at 10 µM (K562 [1]) read?
**A.** The inhibition of growth at 10 µM was 37.4%.

**Q.** And the inhibition of growth at 1 µM (MDA-MB-231 [3])?
**A.** Its inhibition of growth at 1 µM is 49.7%.

**Q.** And the inhibition of growth at 1 µM (K562 [4])?
**A.** The inhibition of growth at 1 µM was 19.1%.

**Q.** And the inhibition of growth at 10 µM (MDA-MB-231 [2])?
**A.** Its inhibition of growth at 10 µM is 53.4%.

**Q.** How did the inhibition of growth at 10 µM (K562 [1]) turn out when `ClCCCc1cn(-c2cc3nnnn3c3ccccc23)nn1` was run?
**A.** Its inhibition of growth at 10 µM is 35.2%.

**Q.** And the IC50 (MDA-MB-231 [9])?
**A.** Its IC50 is 800 nM.

**Q.** What about the inhibition of growth at 1 µM (MDA-MB-231 [3]) of the same compound?
**A.** Its inhibition of growth at 1 µM is 60.2%.

**Q.** And the inhibition of growth at 0.01 µM (MDA-MB-231 [10])?
**A.** Its inhibition of growth at 0.01 µM is 11%.

**Q.** And the inhibition of growth at 0.1 µM (MDA-MB-231 [11])?
**A.** The inhibition of growth at 0.1 µM was 24%.

**Q.** What about the inhibition of growth at 0.5 µM (MDA-MB-231 [12]) of the same compound?
**A.** The inhibition of growth at 0.5 µM was 46%.

**Q.** What about the inhibition of growth at 1 µM (K562 [4]) of the same compound?
**A.** Its inhibition of growth at 1 µM is 19.9%.

**Q.** What about the inhibition of growth at 10 µM (MDA-MB-231 [2]) of the same compound?
**A.** The inhibition of growth at 10 µM was 70.1%.
